This is an account of results in ChEMBL document CHEMBL2417464, “Design and synthesis of novel quinazoline nitrogen mustard derivatives as potential therapeutic agents for cancer” (Eur J Med Chem, 2013).

One series concerns DU-145. The series can be described thus: Cytotoxicity against human DU145 cells after 72 hrs by MTT assay. It is filed as functional, cell-based. Particulars: DU-145, 72 h. On the technique in general: Tetrazolium assays rely on reduction of a dye to a coloured formazan, in cell work by metabolically active cells.
For the next series, the system named is MCF7. Put plainly: Cytotoxicity against human MCF7 cells after 72 hrs by MTT assay. It is filed as functional, cell-based. Particulars: MCF7, 72 h.
Another series has as its system A549. Put plainly: Cytotoxicity against human A549 cells after 72 hrs by MTT assay. It is filed as functional, cell-based. Particulars: A549, 72 h.
Series [1] has as its system HepG2. The series can be described thus: Cytotoxicity against human HepG2 cells after 72 hrs by MTT assay. Type of series: functional, cell-based. Particulars: HepG2, 72 h.
Series [2] can be described thus: Cytotoxicity against human SH-SY5Y cells after 72 hrs by MTT assay. Type of series: functional, cell-based.
The test system of series [3] is HepG2. Put plainly: Induction of apoptosis in human HepG2 cells assessed as late apoptotic cells at 2 uM after 48 hrs by Annexin V-FITC/propidium iodide staining-based flow cytometry (reference value: 2.13%). Type of series: functional. Background: In flow cytometry, cells or beads pass a laser one at a time.
The subject of series [4] is HepG2. Put plainly: Induction of apoptosis in human HepG2 cells assessed as late apoptotic cells at 6 uM after 48 hrs by Annexin V-FITC/propidium iodide staining-based flow cytometry (reference value: 2.13%). Type of series: functional.
For series [5], the system named is Mus musculus. Put plainly: Toxicity in nude mouse transfected with human HepG2 cells assessed as decrease in body weight at 20 mg/kg, iv administered from day 9 every other day for 7 times relative to negative control. Type of series: organism-based. The arrangement: dose 20 mg/kg, route intravenous. Particulars: in vivo. Summed up: (§1)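 HepG2 tumor-bearing mice (18–22 g, tumors 140–160 mg, 7–14 days post-inoculation). Dosing i.v. every other day, 7 doses, at 10 or 20 mg/kg; sorafenib and vehicle controls given identically. Body weight recorded every two days; mean change compared with vehicle group.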

Series [6] deals with HepG2. Put plainly: Induction of apoptosis in human HepG2 cells assessed as early apoptotic cells at 2 uM after 48 hrs by Annexin V-FITC/propidium iodide staining-based flow cytometry (reference value: 0.86%). Type of series: functional.
The test system of series [7] is HepG2. The series can be described thus: Cell cycle arrest in human HepG2 cells assessed as increase in sub G1 phase accumulation after 48 hrs by propidium iodide staining-based flow cytometry. Type of series: functional. The essentials:
(§2)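 HepG2 seeded 3 × 10⁵/well, 24 h, then exposed to a range of concentrations for 48 h. Cells fixed in ice-cold 70% ethanol ≥24 h, PBS-washed, RNase A treated, PI-stained 30 min at 4 °C in the dark. DNA content by flow cytometry gives G1, S, G2/M and sub-G1 fractions; mean of three independent determinations.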

The subject of series [8] is Mus musculus. Put plainly: Toxicity in nude mouse transfected with human HepG2 cells assessed as change in body weight at 10 mg/kg, iv administered from day 9 every other day for 7 times relative to negative control. It is filed as organism-based. On the set-up: dose 10 mg/kg, route intravenous. Particulars: in vivo. Summed up: as §1
The subject of series [9] is HepG2. The series can be described thus: Induction of apoptosis in human HepG2 cells assessed as early apoptotic cells at 4 uM after 48 hrs by Annexin V-FITC/propidium iodide staining-based flow cytometry (reference value: 0.86%). It is filed as functional.
Series [10] relates to HepG2. The series can be described thus: Antitumor activity against human HepG2 cells transfected in nude mouse assessed as tumor growth regression at 20 mg/kg, iv administered from day 9 post-infection every other day for 7 times relative to negative control. It is filed as functional. Summed up: (§3)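 HepG2 xenograft in mice, started 7–14 days after tumor cell inoculation (mice 18–22 g, tumors 140–160 mg). Dosing i.v. every other day, 7 doses, at 10 or 20 mg/kg; sorafenib and vehicle controls given the same way. Tumor dimensions recorded every two days. Growth regression expressed relative to vehicle control.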

In series [11] the test system is HepG2. Put plainly: Cell cycle arrest in human HepG2 cells assessed as increase in S phase accumulation after 48 hrs by propidium iodide staining-based flow cytometry. Type of series: functional. Summed up: as §2
Series [12] concerns HepG2. Put plainly: Induction of apoptosis in human HepG2 cells after 48 hrs by Annexin V-FITC/propidium iodide staining-based flow cytometry. It is filed as functional, cell-based.
Series [13] has as its system HepG2. Put plainly: Cell cycle arrest in human HepG2 cells assessed as increase in G2/M phase accumulation at 2 to 4 uM after 48 hrs by propidium iodide staining-based flow cytometry. Type of series: functional. Summed up: as §2
Series [14] deals with HepG2. Put plainly: Antitumor activity against human HepG2 cells transfected in nude mouse assessed as tumor growth regression at 10 mg/kg, iv administered from day 9 post-infection every other day for 7 times relative to negative control. Type of series: functional. Summed up:
as §3

In series [15] the test system is HepG2. Put plainly: Cell cycle arrest in human HepG2 cells assessed as increase in G2/M phase accumulation after 48 hrs by propidium iodide staining-based flow cytometry. It is filed as functional. The essentials: as §2
The subject of series [16] is HepG2. Put plainly: Cell cycle arrest in human HepG2 cells assessed as increase in S phase accumulation at 2 to 4 uM after 48 hrs by propidium iodide staining-based flow cytometry. Type of series: functional. The essentials:
as §2

In series [17] the test system is HepG2. Put plainly: Cell cycle arrest in human HepG2 cells assessed as decrease in G1 phase accumulation at 2 to 4 uM after 48 hrs by propidium iodide staining-based flow cytometry. Type of series: functional. Summed up: as §2
Series [18] deals with HepG2. Put plainly: Induction of apoptosis in human HepG2 cells assessed as late apoptotic cells at 4 uM after 48 hrs by Annexin V-FITC/propidium iodide staining-based flow cytometry (reference value: 2.13%). It is filed as functional.
Series [19] relates to HepG2. Put plainly: Induction of apoptosis in human HepG2 cells assessed as early apoptotic cells at 6 uM after 48 hrs by Annexin V-FITC/propidium iodide staining-based flow cytometry (reference value: 0.86%). Type of series: functional.
Series [20] is described as follows: Cytotoxicity against human GES-1 cells after 48 hrs by MTT assay. It is filed as cell-based. Particulars: GES1, 48 h.

SMILES strings stand for the structures. Active and inactive are the calls of the source. The calls are words filed in the database; no cut-off is given here.

As to `COc1cc2ncnc(Nc3ccc(N(CCCl)CCCl)cc3)c2cc1OCCCN1CCOCC1`, the IC50 (commonly the concentration that inhibits the measured activity by half) with DU-145 is 16.9 µM; with MCF7 it was 55 µM; with A549, 27.7 µM; with HepG2 [1], 12.2 µM; in series [2], 20.7 µM.
For `COc1cc2ncnc(Nc3ccc(N(CCCl)CCCl)cc3)c2cc1O`, in that order: 75.2 µM, 41.9 µM, 53.4 µM, 46.7 µM and 43.9 µM.
In the case of `COc1cc2ncnc(Nc3cccc(N(CCCl)CCCl)c3)c2cc1O`, the IC50 amounted to 41.5 µM in the series with DU-145; 67.4 µM with MCF7; 33 µM in the series on A549; 23.3 µM in the series with HepG2 [1]; 21.1 µM in [2].
As for `COc1cc2ncnc(Nc3ccc(N(CCCl)CCCl)cc3)c2cc1OC(C)=O`, the IC50 in the series with DU-145 turned out to be 49.2 µM; with MCF7 it was 28.9 µM; with A549, 28.8 µM; in the series with HepG2 [1], 47.1 µM; in [2] it was 17.4 µM.
For `COCCOc1cc2ncnc(Nc3cccc(N(CCCl)CCCl)c3)c2cc1OCCOC`, in that order: above 100 µM, above 100 µM, 77.4 µM, 33.5 µM and 16.9 µM.
As to `COc1cc2ncnc(Nc3cccc(N(CCCl)CCCl)c3)c2cc1OC`, the IC50 is above 100 µM with DU-145; above 100 µM in the series with MCF7; above 100 µM with A549; 17.4 µM with HepG2 [1]; 12.4 µM in [2].
Consider `COc1cc2ncnc(Nc3cccc(N(CCCl)CCCl)c3)c2cc1OCCCN1CCOCC1`, for which the IC50 with DU-145 worked out at 20 µM; with MCF7 it was 10.5 µM; with A549, 6.71 µM; in the series with HepG2 [1], 3.06 µM; in series [2], 8.6 µM. For the same molecule, the Activity is 6.64% in the series with HepG2 [3]; 57.7% in the series with HepG2 [4]; “Toxic” in the series with Mus musculus [5]; 4.58% in the series with HepG2 [6]; “Dose-dependent effect” in the series with HepG2 [7]; “Non-toxic” in the series with Mus musculus [8]. Further, the Activity with HepG2 [9] was 9.26%; in the series with HepG2 [11] it was “Dose-dependent effect”; with HepG2 [12], “Dose-dependent effect”; in the series on HepG2 [15], “Dose-dependent effect”; in the series on HepG2 [18] it was 32.13%; in the series on HepG2 [19], 17.9%. Moreover, the inhibition in vivo at 20 mg/kg in the series on HepG2 [10] (HepG2, 216 h, read-out: TGI) stood at 47.3%. Also, the outcome in the series on HepG2 [13], with HepG2 [16] and with HepG2 [17] was Active. Further, in the series with HepG2 [14] (HepG2, 216 h, read-out: TGI), the inhibition in vivo at 10 mg/kg was found to be 26.5%.
Take `CNC(=O)c1cc(Oc2ccc(NC(=O)Nc3ccc(Cl)c(C(F)(F)F)c3)cc2)ccn1` [SORAFENIB]: the IC50 was 24.9 µM in the series with DU-145; 11.3 µM in the series on MCF7; 27.7 µM with A549; 15.8 µM in series [20]; 8.42 µM with HepG2 [1]; 19.5 µM in [2]. Also, in the series on Mus musculus [5], the Activity entry is recorded as “Toxic”. Further, the TGI entry in the series on HepG2 [10] and in the series on HepG2 [14] was “Active” throughout.
As to `COc1cc2ncnc(Nc3ccccc3N(CCCl)CCCl)c2cc1OC(C)=O`, the IC50 in the series with DU-145 was determined as 99.4 µM; with MCF7, 57.1 µM; in the series on A549, 62.9 µM; with HepG2 [1] it was 48.4 µM; in series [2] it was 28.2 µM.
For `COc1cc2ncnc(Nc3ccc(N(CCCl)CCCl)cc3)c2cc1OC` the same measures were above 100 µM, 51.1 µM, above 100 µM, 29.9 µM and 7.36 µM.
In the case of `COCCOc1cc2ncnc(Nc3ccccc3N(CCCl)CCCl)c2cc1OCCOC`, the IC50 in the series with DU-145 is above 100 µM; in the series with MCF7 it was 97.7 µM; in the series on A549 it was 33.1 µM; in the series on HepG2 [1] it was 11.3 µM; in [2], 45.8 µM.
For the molecule `COCCOc1cc2ncnc(Nc3ccc(N(CCCl)CCCl)cc3)c2cc1OCCOC`, the IC50 was above 100 µM in the series on DU-145; above 100 µM in the series on MCF7; above 100 µM in the series on A549; 85 µM in the series on HepG2 [1]; 13.2 µM in series [2].
For the molecule `COc1cc2ncnc(Nc3ccccc3N(CCCl)CCCl)c2cc1OC`, the IC50 in the series with DU-145 was above 100 µM; in the series with MCF7, 89.2 µM; with A549 it was 81.5 µM; in the series with HepG2 [1], 77.2 µM; in series [2] it was 22.6 µM.
For `COc1cc2ncnc(Nc3cccc(N(CCCl)CCCl)c3)c2cc1OC(C)=O` the same measures were 21.6 µM, 39.9 µM, 39.1 µM, 29.1 µM and 24 µM.
